Here are results for 2 molecules from ChEMBL document CHEMBL2331243, “Discovery and mechanism study of SIRT1 activators that promote the deacetylation of fluorophore-labeled substrate” (J Med Chem, 2013).

In assay [1] the target is T1, NAD-dependent protein deacetylase sirtuin-1 (Homo sapiens) (UniProt Q96EB6).
T1 sequence (whole entry): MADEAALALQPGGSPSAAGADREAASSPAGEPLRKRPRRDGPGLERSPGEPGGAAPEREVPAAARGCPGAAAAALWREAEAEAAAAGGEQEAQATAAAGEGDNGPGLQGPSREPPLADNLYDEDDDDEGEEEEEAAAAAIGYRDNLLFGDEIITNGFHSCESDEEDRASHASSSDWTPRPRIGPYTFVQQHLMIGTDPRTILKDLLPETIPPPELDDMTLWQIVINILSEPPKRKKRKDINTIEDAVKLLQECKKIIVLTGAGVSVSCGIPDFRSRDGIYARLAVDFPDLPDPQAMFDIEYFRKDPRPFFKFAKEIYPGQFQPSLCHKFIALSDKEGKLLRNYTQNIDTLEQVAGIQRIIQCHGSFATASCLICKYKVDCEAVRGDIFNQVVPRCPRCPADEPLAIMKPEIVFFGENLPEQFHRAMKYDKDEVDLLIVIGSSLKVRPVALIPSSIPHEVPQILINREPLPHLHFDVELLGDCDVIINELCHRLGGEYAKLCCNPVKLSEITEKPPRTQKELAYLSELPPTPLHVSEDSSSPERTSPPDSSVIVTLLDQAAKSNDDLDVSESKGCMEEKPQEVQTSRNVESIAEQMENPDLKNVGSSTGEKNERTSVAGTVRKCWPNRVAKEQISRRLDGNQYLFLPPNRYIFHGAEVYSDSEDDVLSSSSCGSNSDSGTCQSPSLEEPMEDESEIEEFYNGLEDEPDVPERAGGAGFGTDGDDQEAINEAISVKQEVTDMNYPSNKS
Description: Activation of SIRT1 in human MCF7 cells assessed as reduction in doxorubicin-induced acetyl-p53 level at >100 uM after 6 hrs by Western blotting analysis. Type of assay: cell-based. In outline: (§1)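 MCF-7 cells were seeded at 1 × 10⁵ in DMEM with 10% fetal calf serum and grown 24 h at 37 °C, 5% CO₂. They then got gradient compound concentrations with 0.1 μM trichostatin and 5 μM doxorubicin for 6 h, then lysis. 50 μg protein was run on a 9% gel and blotted with polyclonal anti-acetyl-p53 (Lys382) at 4 °C overnight, with HRP anti-rabbit detection.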
Background: Immunoblotting shows a protein as a band on a membrane.

The target in assay [2] is T1, NAD-dependent protein deacetylase sirtuin-1 (Homo sapiens). Description: Activation of N-terminal His6-tagged SIRT1 (156 to 664 amino acid residues) (unknown origin) expressed in Escherichia coli BL21(DE3) using ac-RHKKac-AMC as substrate at 50 uM after 45 mins by fluorimetric analysis relative to control. The method, boiled down:
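Fluorogenic deacetylation screen: 1 μM SIRT1 with 750 μM NAD⁺ and 31.25 μM ac-RHKK_ac-AMC in Tris buffer (25 mM Tris, 137 mM NaCl, 2.7 mM KCl, 1 mM MgCl₂, pH 8.0). Compounds at 50 μM from DMSO stocks; DMSO alone as blank. Trypsin then releases AMC from deacetylated peptide; fluorescence read at 340/490 nm.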

For assay [3] the target is unchanged. Description: Activation of N-terminal His6-tagged SIRT1 (156 to 664 amino acid residues) (unknown origin) expressed in Escherichia coli BL21(DE3) using ac-RHKKac-NH2 as substrate after 45 mins by HPLC analysis.
Assay [4] relates to T2, NAD-dependent protein deacetylase sirtuin-1 (Homo sapiens), Q96EB6 [R446A].
T2 sequence (whole entry): T1 sequence (whole entry) with R446A
Description: Activation of SIRT1 R446A mutant (unknown origin) at 50 uM relative to control. In outline: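 SIRT1 R446A mutant made by site-directed mutagenesis, expressed in E. coli and purified on Ni-NTA. Fluorescent deacetylation assay used 1 μM enzyme, 750 μM NAD⁺, 31.25 μM ac-RHKK_ac-AMC and 50 μM compound versus DMSO, in Tris buffer pH 8.0. Trypsin released AMC from deacetylated peptide, read at ex 340/em 490 nm.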

Assay [5] has as its target T1, NAD-dependent protein deacetylase sirtuin-1 (Homo sapiens). Briefly: Activation of SIRT1 in human MCF7 cells assessed as reduction in doxorubicin-induced acetyl-p53 level at <100 uM after 6 hrs by Western blotting analysis. Format: cell-based. The method, boiled down: as §1
Assay [6] has as its target T3, NAD-dependent protein deacetylase sirtuin-3, mitochondrial (Homo sapiens, UniProt Q9NTG7).
T3 sequence (Q9NTG7 whole entry): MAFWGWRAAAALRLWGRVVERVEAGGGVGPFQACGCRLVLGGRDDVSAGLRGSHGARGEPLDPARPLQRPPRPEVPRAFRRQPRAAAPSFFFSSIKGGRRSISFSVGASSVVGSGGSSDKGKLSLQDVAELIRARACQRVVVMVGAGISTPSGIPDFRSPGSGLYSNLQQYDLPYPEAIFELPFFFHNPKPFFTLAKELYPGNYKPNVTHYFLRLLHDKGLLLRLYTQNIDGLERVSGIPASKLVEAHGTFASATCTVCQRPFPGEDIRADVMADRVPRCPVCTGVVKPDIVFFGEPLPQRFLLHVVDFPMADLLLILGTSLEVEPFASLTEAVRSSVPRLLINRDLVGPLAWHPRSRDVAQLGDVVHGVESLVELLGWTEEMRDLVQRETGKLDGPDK
Briefly: Activation of N-terminal His6-tagged SIRT3 (118 to 399 amino acid residues) (unknown origin) expressed in Escherichia coli BL21(DE3) using ac-RHKKac-AMC as substrate after 45 mins by fluorometric analysis. In outline: (§2)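 Fluorescent deacetylation assay in 25 mM Tris, 137 mM NaCl, 2.7 mM KCl, 1 mM MgCl₂, pH 8.0, with 750 μM NAD⁺ and 31.25 μM ac-RHKK_ac-AMC. Enzyme was 3.6 μM SIRT3 or 4.2 μM GST-SIRT2, set to match SIRT1 activity. Trypsin released AMC from the deacetylated peptide, read at ex 340 / em 490 nm. Compounds were added from DMSO (DMSO as blank): single point at 50 μM, or 3-fold DMSO dilution series. EC1.5 (concentration giving 50% activity increase) and maximum activation were fitted to a dose–response function.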

The target in assay [7] is T4, NAD-dependent protein deacetylase sirtuin-3, mitochondrial (Homo sapiens) (UniProt Q9NTG7).
T4 sequence (whole entry): T3 sequence (Q9NTG7 whole entry)
Briefly: Activation of N-terminal His6-tagged SIRT3 (118 to 399 amino acid residues) (unknown origin) expressed in Escherichia coli BL21(DE3) using ac-RHKKac-AMC as substrate at 50 uM after 45 mins by fluorometric analysis relative to control. In outline:
as §2

For assay [8], the target named is T5, NAD-dependent protein deacetylase sirtuin-2 (Homo sapiens) (UniProt Q8IXJ6).
T5 sequence (whole entry): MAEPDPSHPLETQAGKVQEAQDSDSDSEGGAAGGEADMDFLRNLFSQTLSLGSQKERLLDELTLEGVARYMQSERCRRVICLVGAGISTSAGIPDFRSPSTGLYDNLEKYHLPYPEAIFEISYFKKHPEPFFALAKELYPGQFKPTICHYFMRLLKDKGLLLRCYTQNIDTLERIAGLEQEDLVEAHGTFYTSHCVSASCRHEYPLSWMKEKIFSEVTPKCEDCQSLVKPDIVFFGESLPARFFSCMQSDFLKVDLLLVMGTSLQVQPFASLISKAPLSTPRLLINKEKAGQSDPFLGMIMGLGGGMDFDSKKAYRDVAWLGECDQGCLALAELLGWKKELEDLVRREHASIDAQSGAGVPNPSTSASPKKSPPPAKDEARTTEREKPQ
Briefly: Activation of at N-terminal GST-tagged SIRT2 (34 to 356 amino acid residues) (unknown origin) expressed in Escherichia coli BL21(DE3) using ac-RHKKac-AMC as substrate at 50 uM after 45 mins by fluorometric analysis relative to control. The method, boiled down:
as §2

The target in assay [9] is T6, NAD-dependent protein deacetylase sirtuin-1 (Homo sapiens, UniProt Q96EB6).
T6 sequence (Q96EB6 whole entry): T1 sequence (whole entry)
Briefly: Activation of N-terminal His6-tagged SIRT1 (156 to 664 amino acid residues) (unknown origin) expressed in Escherichia coli BL21(DE3) using ac-RHKKac-AMC as substrate after 45 mins by fluorometric analysis.

For assay [10], the target named is T7, NAD-dependent protein deacetylase sirtuin-2 (Homo sapiens, UniProt Q8IXJ6).
T7 sequence (Q8IXJ6 whole entry): T5 sequence (whole entry)
Briefly: Activation of at N-terminal GST-tagged SIRT2 (34 to 356 amino acid residues) (unknown origin) expressed in Escherichia coli BL21(DE3) using ac-RHKKac-AMC as substrate after 45 mins by fluorometric analysis. In outline: as §2

The structures appear in SMILES notation. Positions count from the first letter of the chain named. Calls of active or inactive are those of the source. The rule behind the calls is not given here.

Consider `Oc1ccc(/C=C/c2cc(O)cc(O)c2)cc1`, for which the outcome in assay [1] was Active. Further, the results for the max activation in [2] and in assay [4] were 802% and 239%, respectively. Moreover, the outcome in [3] and in assay [5] was inactive.

One may read the EC50 as the concentration needed to bring the measured effect to its halfway point. Turning to `O=C(N/N=C/c1cc(Br)c(O)c(Br)c1O)c1ccc2cc(-c3ccccc3)ccc2c1`, the EC50 in assay [6] turned out to be 28.6 µM; in [9] it was 1.8 µM; in assay [10], 11.6 µM. Besides, the results for the max activation in assay [7], in assay [2] and in assay [8] were 199%, 194% and 257%, respectively.
